Among the data in the array DNA melting data of Ke et al. (doi:10.1101/2024.01.08.574731) are folding enthalpy and Tm values, retold here.

Series [1] in a line: folding enthalpy; higher = less favourable; fluorescence melt of hairpins on a sequencing array, two-state fit. The settings on record: sodium 0.088 M. In outline: (§1)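 With Cy3 and quencher oligos annealed, library hairpins on a sequenced MiSeq flow cell were imaged for Cy3 fluorescence in 50 mM Na-HEPES pH 8.0, 25 mM NaCl, in 2.5 °C steps up to 60 °C. Melting temperature and folding enthalpy were derived from bootstrapped two-state fits of signals normalised to pre-quench Cy3 and to control constructs. Four replicates were combined by inverse variance, with fitted temperatures raised by 9.35 °C to match UV melts.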

Series [2] in a line: melting temperature; fluorescence melt of hairpins on a sequencing array, two-state fit, raised by 9.35 °C to match UV melts. The note with it: sodium 0.088 M. In outline: as §1

In the case of GACCTGGGAAACTAGGTC (((((.(....).))))), in series [1], the folding enthalpy is -42.5 kcal/mol. In addition, the Tm in series [2] is 50.1 °C.

As to GATCGTCTAGACGATC ((((((....)))))), the folding enthalpy in series [1] is -37.2 kcal/mol. The Tm in series [2] came out at 59.7 °C.

With GTGCACGAAAGTGCGCAC ((((((....)))..))), in series [1], the folding enthalpy is -10.5 kcal/mol. Moreover, the Tm in series [2] came to 58 °C.

On to GAGACTCCGAAAGGACTC (((..(((....)))))), for which the folding enthalpy in series [1] is -12.8 kcal/mol. Moreover, the Tm in series [2] came to 25.6 °C.

With GGGGCGGGAAACCGCCTC (.(((((....))))).), the folding enthalpy in series [1] is -12 kcal/mol. Moreover, the Tm in series [2] was found to be 60.5 °C.

For the sequence GCTGACGGAAACGTCGGC ((.((((....)))).)), the folding enthalpy in series [1] is -48.3 kcal/mol. The Tm in series [2] was found to be 63.3 °C.

For GTGTAGGGAAACCCACAC ((((.((....)).)))), the folding enthalpy in series [1] is -24.5 kcal/mol. In series [2], the Tm worked out at 45.8 °C.

For the sequence GGCAACGAAAGTTAGCC ((((((....))).))), in series [1], the folding enthalpy is -37.5 kcal/mol. Moreover, in series [2], the Tm turned out to be 53.9 °C.

Turning to GCTCCACGAAAGTGAAGC (((.(((....))).))), the folding enthalpy in series [1] was -30.2 kcal/mol. The Tm in series [2] was 51.2 °C.

GAAAACCCGAAAGGGTTC (((..(((....)))))): the folding enthalpy in series [1] is -8.48 kcal/mol. Further, in series [2], the Tm turned out to be 39.8 °C.

As to GAGGTTGCGAAAGCACTC (((..(((....)))))), the folding enthalpy in series [1] was -11.3 kcal/mol. Further, in series [2], the Tm came to 33.9 °C.

In the case of GTACCGGGAAACCGATAC (((.(((....))).))), in series [1], the folding enthalpy was -27.7 kcal/mol. In addition, the Tm in series [2] turned out to be 40 °C.

In the case of GCATGTGGAAACACATAC (.(((((....))))).), the folding enthalpy in series [1] is -14.9 kcal/mol. Also, in series [2], the Tm turned out to be 38.6 °C.

In the case of GCTGGCTCGAAAGAGAGC (((..(((....)))))), the folding enthalpy in series [1] was -11.1 kcal/mol. Besides, the Tm in series [2] turned out to be 36.9 °C.

Consider GATCGTCCAAACGATC ((((((....)))))), for which, in series [1], the folding enthalpy is -42.7 kcal/mol. The Tm in series [2] came to 55.2 °C.

With GTTGCGCGAAAGCGAAC (((.(((....)))))), the folding enthalpy in series [1] is -13.4 kcal/mol. Besides, the Tm in series [2] stood at 45.5 °C.

With GCTGTCACGAAAGTGAGC (((..(((....)))))), the folding enthalpy in series [1] was -12.2 kcal/mol. The Tm in series [2] amounted to 38.3 °C.

Regarding GCTTGGAAACAAGC (((((....))))), in series [1], the folding enthalpy is -31 kcal/mol. Also, the Tm in series [2] is 53.7 °C.

In the case of GATCGTCTGAACGATC ((((((....)))))), the folding enthalpy in series [1] was -39.6 kcal/mol. Also, in series [2], the Tm is 55.6 °C.

Regarding GATCTGACCGCAGATC ((((((....)))))), the folding enthalpy in series [1] is -27.4 kcal/mol. In series [2], the Tm was 48 °C.

For the sequence GTTCGACGAAAGTCAAAC (((.(((....))).))), the folding enthalpy in series [1] is -21.3 kcal/mol. Besides, in series [2], the Tm was determined as 41.7 °C.

On to CGTTCTCGGAAACGAACG (((..(((....)))))), for which the folding enthalpy in series [1] is -19.2 kcal/mol. Also, in series [2], the Tm worked out at 35.8 °C.

Turning to CGCTCGGAAACGAAGGCG ((((((....)))..))), the folding enthalpy in series [1] was -29.6 kcal/mol. The Tm in series [2] worked out at 44.7 °C.

As to GAGCTGCGAAAGCAACTC (((.(((....))).))), the folding enthalpy in series [1] was -31.8 kcal/mol. For the same sequence, the Tm in series [2] is 51.2 °C.

As for GTGATCCGAAAGGAGCAC (((.(((....))).))), the folding enthalpy in series [1] was -41.5 kcal/mol. Besides, the Tm in series [2] was 66.4 °C.

For GGATCTCGAAAGAGGTCC (((.(((....))).))), the folding enthalpy in series [1] is -41.4 kcal/mol. In series [2], the Tm amounted to 57.3 °C.

For GGGTTTGGAAACGAATCC ((.((.(....).)).)), the folding enthalpy in series [1] is -25.1 kcal/mol. The Tm in series [2] amounted to 34.6 °C.

Turning to GCCTCCGAAAGGAACGGC ((((((....)))..))), in series [1], the folding enthalpy was -25.3 kcal/mol. Besides, the Tm in series [2] was found to be 46.9 °C.

For the sequence GTATATACGAAAGTATAC (((..(((....)))))), the folding enthalpy in series [1] is -16.1 kcal/mol. Further, the Tm in series [2] was found to be 29.6 °C.

In the case of GCGATCGATCGC ((((....)))), the folding enthalpy in series [1] was -41.2 kcal/mol. The Tm in series [2] turned out to be 56.5 °C.

For GCGCCCGAAAGGGTCCGC ((((((....)))..))), the folding enthalpy in series [1] was -14.8 kcal/mol. Moreover, the Tm in series [2] came to 56.2 °C.

As to GATGCGCGAAAGCGGATC (((.(((....))).))), in series [1], the folding enthalpy was -30.6 kcal/mol. In addition, the Tm in series [2] is 64.5 °C.

GCATGGCGAAAGCATTGC (((..((....))..))): the folding enthalpy in series [1] is -20 kcal/mol. Further, the Tm in series [2] came to 49.6 °C.

Turning to AATGCGAAAGCATT (((((....))))), the folding enthalpy in series [1] was -15.3 kcal/mol. Further, the Tm in series [2] came to 64.9 °C.

Take GGCCACGAAAGTGTAGCC ((((((....)))..))): in series [1], the folding enthalpy is -25 kcal/mol. For the same sequence, in series [2], the Tm came to 53.1 °C.

For the sequence GATCTCAAAGAGATC ((((((...)))))), in series [1], the folding enthalpy is -37.6 kcal/mol. In addition, in series [2], the Tm was determined as 55.2 °C.

On to GGAGGCGAAAGCCGCTCC ((((((....)))..))), for which, in series [1], the folding enthalpy is -9.69 kcal/mol. Moreover, in series [2], the Tm was found to be 49.2 °C.
